Experimental data from different studies.
Each line is one published result; the experiments were not run side by side. pEC50: −log10 of the molar value. Values after ≈ are worked out from the molar mass of the structure shown.

The IC50 of `COc1ccc(-n2cc(COC3=CC(=O)c4ccccc4C3=O)nn2)cc1` is reported as 137 µg/mL (≈ 379 µM) (Klebsiella pneumoniae; microbial growth, broth dilution; ATCC700603).
The activity vs control of `Nc1ncnc2c1ncn2[C@H]1C[C@H](O)[C@@H](COP(=O)(O)O)O1` is reported as 96.7% (Cryptosporidium parvum; parasite growth, imaging; HCT-8; 1 mM, 24 h, intracellular).
The inhibition of `CC(C)(NC(=O)c1cc2c(Cl)cc(Cl)cc2[nH]1)c1cn(Cc2ccccc2)nn1` is reported as greater than 60% (Cryptosporidium parvum; parasite growth, imaging; HCT-8; 11 µM, 72 h, intracellular).
The inhibition zone of `N#CC(=Cc1ccc(Cl)cc1)C1=NC(=O)C(=Cc2cn(-c3ccccc3)nc2-c2ccccc2)S1` is reported as 21 mm (Klebsiella pneumoniae; microbial growth, well diffusion; 100000 µg/mL).
The activity vs control of `NCCCCNCCCN` is reported as 100% (Cryptosporidium parvum; parasite growth, imaging; HCT-8; 1 mM, 24 h, intracellular).
With `CC(C)(NC(=O)c1cc2c(Cl)cc(Cl)cc2[nH]1)c1cn(Cc2ccc(Cl)c(Cl)c2)nn1` the inhibition was greater than 60% (Cryptosporidium parvum; parasite growth, imaging; HCT-8; 11 µM, 72 h, intracellular).
With `CCOC(=O)C=c1[nH]c(=O)c(=Cc2cn(-c3ccccc3)nc2-c2ccccc2)s1` the inhibition zone was 14 mm (Klebsiella pneumoniae; microbial growth, well diffusion; 100000 µg/mL).
The MBC of `O=C1NC(=S)S/C1=C\c1ccc(-c2ccc(N(c3ccccc3)c3ccccc3)cc2)cc1` is reported as greater than 1000 µg/mL (Streptococcus pneumoniae; microbial killing, broth dilution; ATCC49619).
The MBC of `CCn1cc(C(=O)O)c(=O)c2cc(F)c(N3CCNCC3)cc21` is reported as 2 µM (Klebsiella pneumoniae; microbial killing, broth dilution; ATCC43816).
For `CC(C)(NC(=O)c1cc2c(Cl)cc(Cl)cc2[nH]1)c1cn(Cc2cccc(Cl)c2)nn1`, the inhibition was greater than 60% (Cryptosporidium parvum; parasite growth, imaging; HCT-8; 11 µM, 72 h, intracellular).
`O=C1NC(=S)N/C1=C\c1c2ccccc2c(-c2ccc(N(c3ccccc3)c3ccccc3)cc2)c2ccccc12` gave an MBC of greater than 1000 µg/mL (Streptococcus pneumoniae; microbial killing, broth dilution; ATCC49619).
`Cc1c(NN=C2SC(C(C#N)=Cc3ccc(Cl)cc3)=NC2=O)c(=O)n(-c2ccccc2)n1C` gave an inhibition zone of 16 mm (Klebsiella pneumoniae; microbial growth, well diffusion; 100000 µg/mL).
For `O=C1C=C(O)C(=O)c2ccccc21`, the IC50 was 123 µg/mL (≈ 709 µM) (Klebsiella pneumoniae; microbial growth, broth dilution; ATCC700603).
With `O=C(O)CCc1ccc(O)cc1` the activity vs control was 90.5% (Cryptosporidium parvum; parasite growth, imaging; HCT-8; 1 mM, 24 h, intracellular).
The inhibition zone of `N#CC(=Cc1ccc([N+](=O)[O-])cc1)C1=NC(=O)C(=Cc2cn(-c3ccccc3)nc2-c2ccccc2)S1` is reported as 22 mm (Klebsiella pneumoniae; microbial growth, well diffusion; 100000 µg/mL).
With `O=C(O)CN1C(=O)/C(=C/c2ccc(-c3ccc(N(c4ccccc4)c4ccccc4)cc3)cc2)NC1=S` the MIC was 62.5 µg/mL (≈ 124 µM) (Streptococcus pneumoniae; microbial growth, broth dilution; ATCC49619).
`Cc1ccc(C(C)C)cc1OS(=O)(=O)c1cccs1` has an IC50 of 163 µg/mL (≈ 551 µM) (Klebsiella pneumoniae; microbial growth, broth dilution; ATCC700603).
With `Oc1ccc2cc[nH]c2c1` the pEC50 was 3.14 (Cryptosporidium parvum; parasite growth; HCT-8; 24 h, intracellular).
With `O=C(O)CN1C(=O)/C(=C/c2c3ccccc3c(-c3ccc(N(c4ccccc4)c4ccccc4)cc3)c3ccccc23)SC1=S` the MIC was greater than 1000 µg/mL (Streptococcus pneumoniae; microbial growth, broth dilution; ATCC49619).
The inhibition zone of `N#CC(=Cc1cn(-c2ccccc2)nc1-c1ccccc1)C1=NC(=O)CS1` is reported as 27 mm (Klebsiella pneumoniae; microbial growth, well diffusion; 100000 µg/mL).
`CNCC(=O)O` gave an activity vs control of 98% (Cryptosporidium parvum; parasite growth, imaging; HCT-8; 1 mM, 24 h, intracellular).
`CN[C@H](CC(C)C)C(=O)N[C@H]1C(=O)N[C@@H](CC(N)=O)C(=O)N[C@H]2C(=O)N[C@H]3C(=O)N[C@H](C(=O)N[C@H](C(=O)O)c4cc(O)cc(O)c4-c4cc3ccc4O)[C@H](O)c3ccc(c(Cl)c3)Oc3cc2cc(c3O[C@@H]2O[C@H](CO)[C@@H](O)[C@H](O)[C@H]2O[C@H]2C[C@](C)(N)[C@H](O)[C@H](C)O2)Oc2ccc(cc2Cl)[C@H]1O` gave an MIC of 0.24 µg/mL (≈ 0.166 µM) (Streptococcus pneumoniae; microbial growth, broth dilution; ATCC49619).
`O=C1C=C(OCc2cn(-c3ccc(Cl)cc3)nn2)C(=O)c2ccccc21` has an IC50 of 348 µg/mL (≈ 951 µM) (Klebsiella pneumoniae; microbial growth, broth dilution; ATCC700603).
`O=C(O)CN1C(=O)/C(=C/c2ccc(-c3ccc(N(c4ccccc4)c4ccccc4)cc3)c3ccccc23)NC1=S` has an MIC of greater than 1000 µg/mL (Streptococcus pneumoniae; microbial growth, broth dilution; ATCC49619).
For `Cc1ccc(C(C)C)cc1OCc1cn(-c2ccc(C(=O)O)cc2)nn1`, the IC50 was 261 µg/mL (≈ 743 µM) (Klebsiella pneumoniae; microbial growth, broth dilution; ATCC700603).
The inhibition zone of `O=C(O)c1cn(C2CC2)c2cc(N3CCNCC3)c(F)cc2c1=O` is reported as 17 mm (Klebsiella pneumoniae; microbial growth, disc diffusion; 100 µg/mL, 24 h).
With `O=C1NC(=S)S/C1=C\c1ccc(-c2ccc(N(c3ccccc3)c3ccccc3)cc2)c2ccccc12` the MBC was greater than 1000 µg/mL (Streptococcus pneumoniae; microbial killing, broth dilution; ATCC49619).
`Cc1ncc(CO)c(C(=O)O)c1O` has an activity vs control of 105% (Cryptosporidium parvum; parasite growth, imaging; HCT-8; 1 mM, 24 h, intracellular).
With `Cc1c(NC(=O)CC2=NC(=O)CS2)c(=O)n(-c2ccccc2)n1C` the MBC was 0.5 µg/mL (Klebsiella pneumoniae; microbial killing, broth dilution).
`Cc1ccc(C(C)C)cc1OS(=O)(=O)c1ccccc1` has an IC50 of 117 µg/mL (Klebsiella pneumoniae; microbial growth, broth dilution; ATCC700603).
For `CN(C)CC(=O)O`, the activity vs control was 105% (Cryptosporidium parvum; parasite growth, imaging; HCT-8; 1 mM, 24 h, intracellular).
With `Cc1ccc(C(C)C)cc1OCc1cn(-c2ccc([N+](=O)[O-])cc2)nn1` the IC50 was 122 µg/mL (≈ 346 µM) (Klebsiella pneumoniae; microbial growth, broth dilution; ATCC700603).
`CCCCC[C@H](O)/C=C/[C@H]1[C@H](O)CC(=O)[C@@H]1C/C=C\CCCC(=O)O` gave an activity vs control of 88.5% (Cryptosporidium parvum; parasite growth, imaging; HCT-8; 50 µM, 24 h, intracellular).
`Cc1c(NN=C2SC(C(C#N)=Cc3ccccc3)=NC2=O)c(=O)n(-c2ccccc2)n1C` gave an inhibition zone of 14 mm (Klebsiella pneumoniae; microbial growth, well diffusion; 100000 µg/mL).
`Cc1ccc(C(C)C)cc1O` has an IC50 of 61.9 µg/mL (≈ 412 µM) (Klebsiella pneumoniae; microbial growth, broth dilution; ATCC700603).
`N#CC(=Cc1ccccc1O)C1=NC(=O)C(=Cc2cn(-c3ccccc3)nc2-c2ccccc2)S1` has an MBC of 0.5 µg/mL (Klebsiella pneumoniae; microbial killing, broth dilution).
`O=C1NC(=S)N/C1=C\c1ccc(-c2ccc(N(c3ccccc3)c3ccccc3)cc2)c2ccccc12` has an MIC of greater than 1000 µg/mL (Streptococcus pneumoniae; microbial growth, broth dilution; ATCC49619).
